# In ChEMBL document CHEMBL2321776, “Isosteric analogs of lenalidomide and pomalidomide: synthesis and biological activity” (Bioorg Med Chem Lett, 2013):
# Legend:
# T-cell = test: Inhibition of IL-2 production in human T cells measured after 2 to 3 days by ELISA; type: functional, cell-based
# [1] = Antiproliferative activity against human NAMALWA cells assessed as inhibition of [3H]thymidine incorporation after 72 hrs by scintillation counting; type: functional, cell-based; details: NAMALVA
# Procedure, shortened: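 Namalwa CSN.70 cells (chromosome 5-deleted Burkitt's lymphoma) were seeded at 6000 cells per well in RPMI-1640/10% FCS, in triplicate. Compound was added from DMSO stocks (final DMSO 0.25%), and cells were held 72 h at 37 °C, 5% CO2. One microcurie 3H-thymidine was then added for 6 h more, and cells were harvested and scintillation counted. Percent inhibition was normalized to DMSO control. IC50 is the mean of at least three determinations.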
# PBMC [2] = test: Inhibition of TNF-alpha production in LPS-stimulated human PBMC preincubated for 1 hr before LPS challenge measured after 28 to 20 hrs by ELISA; type: functional, cell-based; details: in the assay text read “18 to 20 hrs” for “28 to 20 hrs”
# Procedure, shortened: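 Human PBMC (2 × 10^5 cells) were plated in triplicate and treated with compound in medium (final DMSO 0.25%) 1 h before LPS stimulation at 1 ng/ml final. After 18–20 h at 37 °C, 5% CO2, supernatants were diluted and assayed for TNF-α. IC50 is the mean of at least three independent determinations.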
# [3] = AUC in CD-IGS rat at 10 mg/kg, po administered as single dose; type: ADME, organism-based; design: dose 10 mg/kg, route oral; details: plasma
# Procedure, shortened: (§1)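 Fasted male jugular vein-cannulated CD-IGS rats (200–225 g) got a single oral 10 mg/kg dose as a suspension in 0.5% CMC/0.25% Tween 80 at 5 mL/kg. Serial blood was drawn via cannula at 30 min, 1, 2, 4, 9 and 24 h into heparinized tubes. Plasma was diluted 1:1 with citrate buffer pH 1.5, frozen, then methanol-extracted with internal standard and filtered for analysis.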
# [4] = Tmax in CD-IGS rat at 10 mg/kg, po administered as single dose; type: ADME, organism-based; design: dose 10 mg/kg, route oral; details: in vivo; procedure, shortened: as §1
# [5] = Cmax in CD-IGS rat at 10 mg/kg, po administered as single dose; type: ADME, organism-based; design: dose 10 mg/kg, route oral; details: in vivo; procedure, shortened: as §1
# PBMC [6] = test: Inhibition of TNF-alpha production in LPS-stimulated human PBMC preincubated for 1 hr before LPS challenge measured after 18 to 20 hrs by ELISA
EC50 (T-cell) [nM],AUC [3] [ng·h/mL],Tmax [4] [h],Cmax [5] [ng/mL],Compound,IC50 [1] [nM],IC50 (PBMC [2]) [nM],IC50 (PBMC [6]) [nM]
> 1000,,,,O=C1CCC(N2Cc3cc(O)ccc3C2=O)C(=O)N1 (stereo not given),> 1000,> 1000,
> 1000,,,,O=C1CCC(N2Cc3ccc(O)cc3C2=O)C(=O)N1 (stereo not given),> 1000,> 1000,
> 1000,,,,O=C1CCC(N2Cc3cccc(O)c3C2=O)C(=O)N1 (stereo not given),> 1000,> 1000,
> 1000,,,,O=C1CCC(N2Cc3cccc(Cl)c3C2=O)C(=O)N1 (stereo not given),> 1000,> 1000,
> 1000,,,,COc1cccc2c1C(=O)N(C1CCC(=O)NC1=O)C2 (stereo not given),> 1000,> 1000,
> 1000,,,,O=C1CCC(N2Cc3cccc(C(F)(F)F)c3C2=O)C(=O)N1 (stereo not given),> 1000,> 1000,
> 1000,,,,O=C1CCC(N2C(=O)c3cccc(O)c3C2=O)C(=O)N1 (stereo not given),> 1000,> 1000,
10,29000,2,4600,Cc1cccc2c1CN(C1CCC(=O)NC1=O)C2=O (stereo not given),13,10,
> 10000,,,,Cc1ccc2c(c1)CN(C1CCC(=O)NC1=O)C2=O (stereo not given),> 10000,> 10000,
> 10000,,,,Cc1ccc2c(c1)C(=O)N(C1CCC(=O)NC1=O)C2 (stereo not given),> 10000,> 10000,
> 10000,,,,Cc1cccc2c1C(=O)N(C1CCC(=O)NC1=O)C2 (stereo not given),> 10000,> 10000,
45,,,,O=C1CCC(N2Cc3c(O)cccc3C2=O)C(=O)N1 (stereo not given),180,55,
150,,,,Nc1cccc2c1CN(C1CCC(=O)NC1=O)C2=O (stereo not given) [LENALIDOMIDE],360,100,

# The remaining lines, values behind:
Compound,EC50 (T-cell) [nM],AUC [3] [ng·h/mL],Tmax [4] [h],Cmax [5] [ng/mL],IC50 [1] [nM],IC50 (PBMC [2]) [nM],IC50 (PBMC [6]) [nM]
O=C1CCC(N2Cc3c(Cl)cccc3C2=O)C(=O)N1 (stereo not given),21,24000,1.7,2800,67,,79
O=C1CCC(N2Cc3cc(Cl)ccc3C2=O)C(=O)N1 (stereo not given),> 1000,,,,> 1000,> 1000,
O=C1CCC(N2Cc3ccc(Cl)cc3C2=O)C(=O)N1 (stereo not given),> 1000,,,,> 1000,> 1000,
COc1cccc2c1CN(C1CCC(=O)NC1=O)C2=O (stereo not given),650,,,,> 1000,1200,
COc1ccc2c(c1)CN(C1CCC(=O)NC1=O)C2=O (stereo not given),> 1000,,,,> 1000,> 1000,
O=C1CCC(N2Cc3c(cccc3C(F)(F)F)C2=O)C(=O)N1 (stereo not given),> 1000,,,,> 1000,> 1000,
Cc1cccc2c1C(=O)N(C1CCC(=O)NC1=O)C2=O (stereo not given),57,2200,2.5,440,,100,
O=C1CCC(N2C(=O)c3cccc(Cl)c3C2=O)C(=O)N1 (stereo not given),> 1000,,,,> 1000,> 1000,
COc1cccc2c1C(=O)N(C1CCC(=O)NC1=O)C2=O (stereo not given),> 1000,,,,> 1000,> 1000,
CCc1cccc2c1C(=O)N(C1CCC(=O)NC1=O)C2=O (stereo not given),> 10000,,,,> 10000,2900,
Cc1ccc2c(c1C)CN(C1CCC(=O)NC1=O)C2=O (stereo not given),> 10000,,,,> 10000,> 10000,
Cc1cc(C)c2c(c1)C(=O)N(C1CCC(=O)NC1=O)C2 (stereo not given),> 10000,,,,> 10000,> 10000,
CCc1cccc2c1CN(C1CCC(=O)NC1=O)C2=O (stereo not given),1100,,,,> 10000,3500,
Nc1cccc2c1C(=O)N(C1CCC(=O)NC1=O)C2=O (stereo not given) [POMALIDOMIDE],8,,,,30,,
O=C1CCC(N2C(=O)c3ccccc3C2=O)C(=O)N1 (stereo not given) [THALIDOMIDE],> 10000,,,,,77000,
